Calls of active or inactive are those of the source.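 Rule for the calls, unless noted: active = viability loss from added drug above about 55%, and viability with drug at most 40%, in both replicates (limit read from the data, passing the limit was not always enough); inconclusive = both conditions met in only one replicate; inactive = neither replicate meets both conditions.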 Square brackets hold non-standard residues; d marks the D form. Peptide text beside a SMILES is read from it. ξ: configuration not given here. ξV = CC(C)C(N)C(=O)O
Assays:
[1] = reducers of endogenous Her2 protein level, primary screen, SKBR3 breast tumor cells, AlphaScreen, ATP viability (AID 461;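 active = Her2 level under about 52% in both replicate screens, with viability over 70% of control, limit read from the data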;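 for Her2 level: lower value means less Her2 protein in the cells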;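 for viability: percent of carrier control wells set as 100% viability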); conditions: 18-24 h, measured here: SKBR3 viability, ATP luminescence, at 10 µM
[2] = molecular target: Receptor tyrosine-protein kinase erbB-2 (Homo sapiens) (UniProt P04626); assay: as above; conditions: 18-24 h, at 10 µM, stronger effect = lower value
[3] = SK-BR-3 cell growth inhibitors, pilot screen, 24 h, human (AID 572;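 active = viability at or below 10% of carrier control in both of two separate runs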;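 note: compound exposure lasted between 18 and 24 h rather than exactly 24 h; 100% = carrier-treated control wells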); conditions: SK-BR-3 viability, CellTiter-Glo luminescence, at 10 µM, stronger effect = lower value
[4] = HUVEC growth inhibition – cell-based, human, primary screen (AID 575;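 active = viability at or below 30% in both replicate assays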;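 note: 100% = median of untreated cell wells with 0.1% DMSO on each plate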); conditions: HUVEC proliferation, CellTiter-Glo luminescence, 72 h; at 10 µM; stronger effect = lower value
In short: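 Assay system: Primary human umbilical vein endothelial cells | Quantity: 1250 cells per well | Medium: Supplemented EBM, 2% fetal bovine serum | Detection: CellTiter-Glo luminescence measuring cellular ATP | Read-out: % viability vs DMSO wells | Plate: Collagen-coated 384-well format | Times: 72 h exposure, 37 °C, 5% CO2, 30 min RT equilibration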

[5] = growth inhibitors of H69AR lung tumor, primary screen, human, duplicate replicates (AID 580;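 active = viability at or under a set limit in both replicates, limit being median viability minus 3 SD, cut at about 48% in these data, passing the limit was not always enough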;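 note: 100% = mean luminescence of untreated wells and 0% = no signal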); conditions: H69AR lung tumor cells viability, ATP luminescence, 72 h; at 10 µM; stronger effect = lower value
[6] = reversal of MRP1-mediated doxorubicin resistance, pilot screen, H69AR cells, doxorubicin co-treatment (AID 601); conditions: CellTiter-Glo, 72 h, at 10 µM; for differential viability (reversal): stronger effect = higher value
[7] = 384-well plate pilot, post-Golgi transport modulator project, inhibition of yeast transport mutant growth (AID 636; in the data active = inhibition above about 31%); conditions: absorbance 615 nm, about 18 h, stronger effect = higher value
[8] = growth suppression of yeast trafficking mutant, preliminary HTS, modulators of trafficking downstream of Golgi apparatus project, 1536-format plate, OD 615 nm (AID 637; in the data active = inhibition above about 30%); conditions: yeast transport mutant growth, absorbance 615 nm, 18 h; stronger effect = higher value
[9] = H69AR cells + 2 uM doxorubicin, measured here: viability with 2 uM doxorubicin, stronger effect = lower value
[10] = H69AR cells, compound alone cytotoxicity

Sequence of Receptor tyrosine-protein kinase erbB-2 (Homo sapiens) (P04626 whole entry, looked up): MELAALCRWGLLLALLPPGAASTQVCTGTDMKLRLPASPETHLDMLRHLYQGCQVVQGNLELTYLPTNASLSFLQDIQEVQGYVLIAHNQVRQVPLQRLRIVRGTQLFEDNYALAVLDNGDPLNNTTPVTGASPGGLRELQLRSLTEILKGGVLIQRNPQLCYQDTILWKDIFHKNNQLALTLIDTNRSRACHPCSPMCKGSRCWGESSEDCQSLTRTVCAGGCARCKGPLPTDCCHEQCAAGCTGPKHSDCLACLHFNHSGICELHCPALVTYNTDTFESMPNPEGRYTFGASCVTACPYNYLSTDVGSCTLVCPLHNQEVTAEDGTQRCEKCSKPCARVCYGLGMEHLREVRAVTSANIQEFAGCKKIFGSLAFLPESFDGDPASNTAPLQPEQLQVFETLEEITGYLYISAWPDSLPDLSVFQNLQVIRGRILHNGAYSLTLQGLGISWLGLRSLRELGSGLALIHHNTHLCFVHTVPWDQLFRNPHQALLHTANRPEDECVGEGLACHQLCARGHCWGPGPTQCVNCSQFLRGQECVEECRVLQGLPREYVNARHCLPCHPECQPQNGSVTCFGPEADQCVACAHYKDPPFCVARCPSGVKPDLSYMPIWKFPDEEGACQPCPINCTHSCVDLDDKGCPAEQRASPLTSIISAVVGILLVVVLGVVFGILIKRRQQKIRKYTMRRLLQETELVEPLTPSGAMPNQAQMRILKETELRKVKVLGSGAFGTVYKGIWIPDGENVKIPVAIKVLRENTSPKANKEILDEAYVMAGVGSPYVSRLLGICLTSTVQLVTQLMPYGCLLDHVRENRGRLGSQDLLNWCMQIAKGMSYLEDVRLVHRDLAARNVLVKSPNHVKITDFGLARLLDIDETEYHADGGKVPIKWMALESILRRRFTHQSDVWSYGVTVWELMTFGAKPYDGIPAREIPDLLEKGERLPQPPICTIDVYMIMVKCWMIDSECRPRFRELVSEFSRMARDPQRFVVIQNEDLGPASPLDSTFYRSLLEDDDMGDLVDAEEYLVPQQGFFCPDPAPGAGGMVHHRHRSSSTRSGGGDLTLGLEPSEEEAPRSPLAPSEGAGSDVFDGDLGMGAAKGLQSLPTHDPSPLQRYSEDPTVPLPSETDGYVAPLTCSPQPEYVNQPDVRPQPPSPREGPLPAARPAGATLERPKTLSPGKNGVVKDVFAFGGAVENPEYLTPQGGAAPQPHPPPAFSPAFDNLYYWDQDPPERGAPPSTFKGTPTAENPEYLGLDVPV

| SMILES | viability [1] | Her2 level [2] | viability [3] | viability [4] | viability [5] | differential viability (reversal) ([6]; H69AR cells + 2 uM doxorubicin) | viability [6, 9] | viability [6, 10] | inhibition [7] | inhibition [8] |
| --- | --- | --- | --- | --- | --- | --- | --- | --- | --- | --- |
| Cc1onc(-c2ccccc2Cl)c1C(=O)Nc1cccc(-c2cn3cccnc3n2)c1 | 104% | 84% (inactive) | 104% (inactive) | 71.4% (inactive) | 85.6% (inactive) | 1.15% (inactive) | 84.5% | 85.6% | -5.39% (inactive) | -1.82% (inactive) |
| COc1ccc(CN2C(=O)c3cccnc3C2Nc2cc(Cl)ccc2OC)cc1 (stereo not given) | 84.5% | 110% (inactive) | 84.5% (inactive) | 85% (inactive) | 93.2% (inactive) | 0.7% (inactive) | 92.5% | 93.2% | 2.67% (inactive) | -1.8% (inactive) |
| CCOc1cccc(-c2nnc3sc(COc4ccc(OC)cc4)nn23)c1 | 72.5% | 102% (inactive) | 72.5% (inactive) | 68.3% (inactive) | 85.5% (inactive) | -1.33% (inactive) | 86.9% | 85.5% | -1.95% (inactive) | -6.39% (inactive) |
| CS(=O)(=O)N1CCN(c2ccccc2NC(=O)c2cccs2)CC1 | 99.5% | 100% (inactive) | 99.5% (inactive) | 108% (inactive) | 91.3% (inactive) | -5% (inactive) | 96.3% | 91.3% | -1.17% (inactive) | 1% (inactive) |
| COC(=O)CC1SCCNC1=O (stereo not given) | 92% | 94% (inactive) | 92% (inactive) | 103% (inactive) | 95.6% (inactive) | 5.06% (inactive) | 90.6% | 95.6% | 5.87% (inactive) | 23.7% (inactive) |
| CCCCOn1c(C)c(C(=O)OCC)c2c3nonc3ccc21 | 98.5% | 114% (inactive) | 98.5% (inactive) | 63.5% (inactive) | 83.5% (inactive) | 15% (inactive) | 68.6% | 83.5% | 4.4% (inactive) | 27.6% (inactive) |
| CN(CCc1ccccn1)C(=O)CCNC(=O)Cn1cnc2ccccc2c1=O | 99.5% | 97.5% (inactive) | 99.5% (inactive) | 88.9% (inactive) | 96.4% (inactive) | 13.9% (inactive) | 82.5% | 96.4% | -2.86% (inactive) | -1.9% (inactive) |
| CCC(C)Nc1nc2c(c(=O)n(C)c(=O)n2C)n1Cc1ccc(F)cc1 (stereo not given) | 90.5% | 86.5% (inactive) | 90.5% (inactive) | 88.6% (inactive) | 83.3% (inactive) | -14.3% (inactive) | 97.6% | 83.3% | -5.27% (inactive) | 5.08% (inactive) |
| CC(C)Cn1c(N)c(C(=O)COC(=O)c2ccc3c(c2)OCCO3)c(=O)n(C)c1=O | 87% | 102% (inactive) | 87% (inactive) | 71.3% (inactive) | 91.8% (inactive) | -6.76% (inactive) | 98.6% | 91.8% | -4.46% (inactive) | 0.16% (inactive) |
| CCCCC(=O)NCCc1cc2ccc(OC)cc2[nH]c1=O | 91.5% | 85.5% (inactive) | 91.5% (inactive) | 102% (inactive) | 103% (inactive) | 7.54% (inactive) | 95.4% | 103% | -7.95% (inactive) | -3.33% (inactive) |
| CCOC(=O)c1c(C)oc2ccc(OCC(=O)N(CC)CC)cc12 | 85.5% | 85% (inactive) | 85.5% (inactive) | 101% (inactive) | 101% (inactive) | 3.73% (inactive) | 97.2% | 101% | -5.26% (inactive) | -0.32% (inactive) |
| Cc1nc2c(o1)CCc1ccccc1C2O (stereo not given) | 96% | 91% (inactive) | 96% (inactive) | 93.9% (inactive) | 94.4% (inactive) | -5.3% (inactive) | 99.7% | 94.4% | -4% (inactive) | -2.95% (inactive) |
| COCCn1c(SCC(=O)Nc2sc(C)c(C)c2C#N)nnc1C(C)C | 98% | 92.5% (inactive) | 98% (inactive) | 96% (inactive) | 89.6% (inactive) | -3.22% (inactive) | 92.8% | 89.6% | -0.13% (inactive) | -4.35% (inactive) |
| CC(=O)NC(C(=O)NCC(N)=O)C(C)C (stereo not given) (Ac-[ξV]-Gly-NH2) | 90% | 104% (inactive) | 90% (inactive) | 100% (inactive) | 93.9% (inactive) | -1.82% (inactive) | 95.7% | 93.9% | -5.58% (inactive) | -9.05% (inactive) |
| c1cncc(-c2nnc(SCCSc3nnc(-c4cccnc4)o3)o2)c1 | 99.5% | 93% (inactive) | 99.5% (inactive) | 98.7% (inactive) | 91.9% (inactive) | 0.085% (inactive) | 91.8% | 91.9% | -5.68% (inactive) | -2.17% (inactive) |
| CC12CN3CC(C)(CN(C1)C3c1ccc(Br)cc1)C2 (stereo not given) | 99% | 97% (inactive) | 99% (inactive) | 99.2% (inactive) | 102% (inactive) | 12.9% (inactive) | 89.4% | 102% | -2.63% (inactive) | 2.46% (inactive) |
| O=C1CCc2cc(S(=O)(=O)N3CCC(C(=O)Nc4nccs4)CC3)ccc2N1 | 98% | 105% (inactive) | 98% (inactive) | 110% (inactive) | 85.3% (inactive) | 4.98% (inactive) | 80.3% | 85.3% | -1.67% (inactive) | -1.17% (inactive) |
| NCC(O)COc1ccc2c(c1)OCO2 (stereo not given) | 99% | 120% (inactive) | 99% (inactive) | 104% (inactive) | 100% (inactive) | 3.33% (inactive) | 97% | 100% | 3.16% (inactive) | 6.39% (inactive) |
| CCc1ccc(CNCc2cccnc2)cc1 | 91% | 100% (inactive) | 91% (inactive) | 91.2% (inactive) | 92.4% (inactive) | 6.96% (inactive) | 85.4% | 92.4% | -1.82% (inactive) | -2% (inactive) |
| COc1cc(-c2nc(S(=O)(=O)c3ccccc3)c(N3CCOCC3)o2)cc(OC)c1OC | 82.5% | 86.5% (inactive) | 82.5% (inactive) | 97.7% (inactive) | 87.1% (inactive) | 14.8% (inactive) | 72.2% | 87.1% | -3.16% (inactive) | 12% (inactive) |
| Cn1nc(C(=O)Nc2cccc(C(F)(F)F)c2)ccc1=O | 95.5% | 92% (inactive) | 95.5% (inactive) | 107% (inactive) | 91.5% (inactive) | 6.87% (inactive) | 84.7% | 91.5% | -3.29% (inactive) | 1.45% (inactive) |
| CCOC(=O)CNC(=O)Nc1nnc(-c2ccc(OCC)cc2)o1 | 99% | 92% (inactive) | 99% (inactive) | 105% (inactive) | 98.3% (inactive) | 8% (inactive) | 90.3% | 98.3% | -1.08% (inactive) | -3.02% (inactive) |
| COc1ccc2c(CC(=O)Nc3nnc(C4CC4)s3)coc2c1 | 120% | 81% (inactive) | 120% (inactive) | 89.4% (inactive) | 99.4% (inactive) | 5.3% (inactive) | 94.1% | 99.4% | -7.26% (inactive) | -1.9% (inactive) |
| O=C1CSC(c2cn(-c3ccccc3)nc2-c2ccccc2)N1Cc1ccco1 (stereo not given) | 97% | 110% (inactive) | 97% (inactive) | 63.1% (inactive) | 88.3% (inactive) | 17.7% (inactive) | 70.6% | 88.3% | 0.92% (inactive) | 3.55% (inactive) |
| CCN(CC)C(=O)Cn1c(=O)n(Cc2ccccc2Cl)c2c1c(=O)n(C)c(=O)n2C | 98% | 100% (inactive) | 98% (inactive) | 98.6% (inactive) | 93.7% (inactive) | 4.23% (inactive) | 89.5% | 93.7% | -0.93% (inactive) | -4.13% (inactive) |
| CCC(C)(C(=O)NC1CCCCC1)N(Cc1ccco1)C(=O)c1ccc2c(c1)OCO2 (stereo not given) | 92.5% | 89% (inactive) | 92.5% (inactive) | 82.3% (inactive) | 83.4% (inactive) | 3.06% (inactive) | 80.3% | 83.4% | -1.82% (inactive) | -7.05% (inactive) |
| COc1ccc(S(=O)(=O)C(C#N)c2nc3ccccc3nc2N2CCCC(C)C2)cc1 (stereo not given) | 112% | 102% (inactive) | 112% (inactive) | 51.2% (inactive) | 75.5% (inactive) | -10.6% (inactive) | 86% | 75.5% | -2.21% (inactive) | 6.67% (inactive) |
| COC(=O)Nc1nnc(CCc2ccccc2)s1 | 115% | 97.5% (inactive) | 115% (inactive) | 97.2% (inactive) | 95.2% (inactive) | 14.9% (inactive) | 80.3% | 95.2% | -7.07% (inactive) | 9.52% (inactive) |
| CCCCNC(=O)CN(C1CCCCC1)S(C)(=O)=O | 104% | 107% (inactive) | 104% (inactive) | 101% (inactive) | 103% (inactive) | 11% (inactive) | 92.4% | 103% | -4.47% (inactive) | -0.16% (inactive) |

— PubChem BioAssay
